Laboratory results as given in ChEMBL document CHEMBL5506039, “Discovery and Optimization of Tambjamines as a Novel Class of Antileishmanial Agents” (J Med Chem, 2024).

Experiments:
[1] = tested on: Leishmania mexicana; assay: Antileishmanial activity against Leishmania mexicana MNYC/BZ/62/M379 amastigotes expressing red-shifted firefly luciferase from integrated ribosomal (28S) RNA locus infected in mouse J774.A1 cells assessed as parasite survival at 0.1 uM measured after 96 hrs by luminescence based analysis relative to control; type: functional; conditions: MNYC/BZ/62/M379, J774.A1
[2] = Metabolic stability in pre-warmed pooled mouse liver microsomes assessed as half life at 1 uM measured upto 60 mins by LC-MS analysis; type: ADME, Microsome
Method in brief: (§1)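 Compound at 1 μM final with 0.5 mg/mL pooled human or mouse liver microsomes, 1.3 mM NADP and 3.3 mM MgCl₂ in 100 mM potassium phosphate, pH 7.4. Reaction started with 1 U/mL G6PD at 37 °C with shaking.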

[3] = Metabolic stability in pre-warmed pooled human liver microsomes assessed as half life at 1 uM measured upto 60 mins by LC-MS analysis; type: ADME, Microsome; method in brief: as §1
[4] = Cytotoxicity against mouse J774.A1 cells assessed as cell survival at 0.1 uM measured after 96 hrs by SYBR Green II dye based analysis relative to control; type: toxicity; conditions: read-out: Survival
Method in brief: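 Uninfected J774A.1 mouse macrophages were plated at 1 × 10⁴ cells/well in DMEM with 10% heat-inactivated FBS and left 3 h at 37 °C to reattach. Compounds were added from DMSO, and analogues were screened at 0.1 μM. After 96 h at 37 °C in 5% CO₂, medium was removed. SYBR Green II (1:1000 in 1% Triton/PBS) was added for 1 h in the dark at room temperature, and fluorescence was read at Ex 485/Em 535 as a DNA-content measure of viability.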

[5] = Therapeutic index, ratio of EC50 for mouse J774.A1 cells to EC50 for antileishmanial activity against Leishmania mexicana MNYC/BZ/62/M379 amastigotes expressing red-shifted firefly luciferase from integrated ribosomal (28S) RNA locus infected in mouse J774.A1 cells; type: toxicity, cell-based; conditions: read-out: TI
[6] = tested on: Leishmania mexicana; assay: Antileishmanial activity against Leishmania mexicana MNYC/BZ/62/M379 amastigotes expressing red-shifted firefly luciferase from integrated ribosomal (28S) RNA locus infected in mouse J774.A1 cells assessed as reduction in parasite survival measured after 96 hrs by luminescence based analysis; type: functional, organism-based; conditions: MNYC/BZ/62/M379, J774.A1, 96 h
Method in brief: (§2)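 J774A.1 macrophages infected with stationary-phase luciferase-expressing promastigotes at 10:1 parasites:macrophage, overnight at 37 °C, 5% CO₂. Non-internalized parasites washed off and 1 × 10⁴ cells/well replated in MEM/10% HI-FBS. Compounds in DMSO added as serial 3-fold dilutions (typically 10 μM–1 nM) for 96 h. Luciferase luminescence read; EC50 from log-transformed sigmoidal variable-slope fit. Mean ± SD of ≥2 independent experiments.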

[7] = Cytotoxicity against mouse J774.A1 cells assessed as reduction in cell survival measured after 96 hrs by SYBR Green II dye based analysis; type: toxicity
Method in brief: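 Uninfected J774A.1 macrophages, 1 × 10⁴ cells/well in DMEM/10% HI-FBS, reattached 3 h, then exposed to compounds for 96 h. DNA content read after lysis with SYBR Green II (1:1000 in 1% Triton/PBS), 1 h dark at room temperature, fluorescence Ex 485/Em 535.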

[8] = tested on: Leishmania donovani; assay: Antileishmanial activity against Leishmania donovani amastigotes expressing red-shifted firefly luciferase from integrated ribosomal (28S) RNA locus infected in mouse J774.A1 cells assessed as reduction in parasite growth measured after 96 hrs by luminescence based analysis; type: functional, organism-based; conditions: J774.A1, 96 h; method in brief: as §2

| SMILES | survival at 0.1 µM [1] | half-life at 1 µM [2] | half-life at 1 µM [3] | viability at 96 h, 0.1 µM [4] | selectivity ratio [5] | EC50 [6] | EC50 at 96 h [7] | EC50 [8] |
| --- | --- | --- | --- | --- | --- | --- | --- | --- |
| C(/NCC1CCCCCC1)=C1/N=C(c2ccc[nH]2)C2=C1CCCC2.Cl | 16.1% | > 60 min | > 60 min | 75% | – | – | – | – |
| Cc1ccc(N/C=C2\N=C(c3ccc[nH]3)C3=C2CCCC3)cc1.Cl | 112% | – | 42.1 min | 95.1% | – | – | – | – |
| Cl.FC(F)(F)Oc1ccc(OC2=CC(c3ccc[nH]3)=N/C2=C\NC23CC4CC(CC(C4)C2)C3)cc1 | 35.7% | > 60 min | > 60 min | 80.7% | 8.6 | 41 nM | 353 nM | – |
| COC1=CC(c2ccc(Cc3ccc(OC)cc3)[nH]2)=N/C1=C\NC1CCCCCC1.Cl | -0.11% | – | 25.6 min | 84.6% | 59 | 16.2 nM | 959 nM | – |
| COC1=CC(c2ccc[nH]2)=N/C1=C\Nc1ccccc1 | 14.3% | – | – | 72.8% | 14 | 73 nM | 1040 nM | 226 nM |
| COC1=CC(c2ccc(-c3ccc(OC)cc3)[nH]2)=N/C1=C\NC1CCCCCC1.Cl | -0.02% | > 60 min | > 60 min | 77.3% | 24 | 18.8 nM | 450 nM | – |
| COC1=CC(c2ccc[nH]2)=N/C1=C\Nc1ccc(OC(F)(F)F)cc1.Cl | 18.9% | – | > 60 min | 89.6% | > 14 | 72.5 nM | > 1000 nM | – |
| COC1=CC(c2ccc(Cc3ccc(OC)cc3)[nH]2)=N/C1=C\NC12CC3CC(CC(C3)C1)C2.Cl | -0.05% | > 60 min | > 60 min | 59.6% | > 88 | 11.3 nM | > 1000 nM | – |
| COC1=CC(c2ccc[nH]2)=N/C1=C\Nc1cccc(OC(F)(F)F)c1.Cl | 11.4% | 15.8 min | > 60 min | 83.7% | 14 | 54 nM | 760 nM | – |
| COC1=CC(c2ccc[nH]2)=N/C1=C\Nc1ccc(Oc2ccc(OC)cc2)cc1 | 8.65% | 30.1 min | > 60 min | 50.2% | > 15 | 66 nM | > 1000 nM | – |
| COC1=CC(c2ccc(Cc3ccc(OC)cc3)[nH]2)=N/C1=C\NC1CCCCC1.Cl | 0.01% | – | 19.7 min | 84.6% | 42 | 22.6 nM | 946 nM | – |
| COc1ccc(Oc2ccc(N/C=C3\N=C(c4ccc[nH]4)C4=C3CCCC4)cc2)cc1.Cl | 89.8% | > 60 min | > 60 min | 62.5% | – | – | – | – |
| COC1=CC(c2ccc[nH]2)=N/C1=C\Nc1ccc2c(c1)OCCO2.Cl | 9.03% | 15.8 min | > 60 min | 77.3% | > 31 | 32 nM | > 1000 nM | – |
| Cc1ccc(Oc2ccc(N/C=C3\N=C(c4ccc[nH]4)C4=C3CCCC4)cc2)cc1.Cl | 102% | > 60 min | > 60 min | 58.2% | – | – | – | – |
| CCCCCCCCCCCN/C=C1\N=C(c2ccc[nH]2)C=C1OC | 11.9% | – | – | 112% | > 21 | 47.5 nM | > 1000 nM | – |
| COC1=CC(c2ccc(Cc3ccc(OC)cc3)[nH]2)=N/C1=C\NC1CCCCCCC1.Cl | -0.11% | – | 50.8 min | 84.8% | 35 | 15.8 nM | 547 nM | – |

| SMILES | survival at 0.1 µM [1] | half-life at 1 µM [2] | half-life at 1 µM [3] | viability at 96 h, 0.1 µM [4] | selectivity ratio [5] | EC50 [6] | EC50 at 96 h [7] | EC50 [8] |
| --- | --- | --- | --- | --- | --- | --- | --- | --- |
| CCc1ccc(C2=N/C(=C\NC3CCCCCC3)C(OC)=C2)[nH]1.Cl | 0.3% | – | > 60 min | 52.5% | 14 | 37.1 nM | 512 nM | – |
| FC(F)(F)Oc1ccc(OC2=CC(c3ccc[nH]3)=N/C2=C\NC2CCCCCC2)cc1 | 43% | – | – | 82.8% | 4.1 | 155 nM | 642 nM | – |
| CC1=C(C)/C(=C/NCC2CCCCCC2)N=C1c1ccc[nH]1 | 14.2% | – | – | 53.2% | 17 | 91.7 nM | 1600 nM | – |
| CC1=C(C)/C(=C/NC23CC4CC(CC(C4)C2)C3)N=C1c1[nH]c(C)cc1C | 12.5% | – | – | 93.2% | 14 | 46.5 nM | 667 nM | – |
| CCc1c[nH]c(C2=N/C(=C\NC3CCCCCC3)C(C)=C2C)c1.Cl | 23.8% | 11 min | > 60 min | 63.3% | 11 | 117 nM | 1330 nM | – |
| FC(F)(F)Oc1ccc(OC2=CC(c3ccc[nH]3)=N/C2=C\NCC2CCCCCC2)cc1 | 42.9% | – | – | 97.6% | 4.3 | 167 nM | 717 nM | – |
| CCCCCCN/C=C1\N=C(c2ccc[nH]2)C=C1Oc1ccc(OC(F)(F)F)cc1 | 46.1% | – | – | 110% | 3.6 | 303 nM | 1100 nM | – |
| COC1=CC(c2ccc[nH]2)=N/C1=C\Nc1ccc(C)cc1.Cl | 5.49% | 28.9 min | 30 min | 50.8% | 4.2 | 41 nM | 171 nM | – |
| COC1=CC(c2ccc[nH]2)=N/C1=C\Nc1ccc(Cl)c(Cl)c1.Cl | 23.8% | – | 56.2 min | 67.5% | > 10 | 100 nM | > 1000 nM | – |
| COC1=CC(c2ccc[nH]2)=N/C1=C\N[C@H]1CC[C@H](NC(=O)OC(C)(C)C)CC1 | 28.3% | 9.71 min | 8.45 min | 51.1% | 34 | 87.7 nM | 2990 nM | – |
| C[C@H]1CC[C@H](N/C=C2\N=C(c3ccc[nH]3)C=C2Oc2ccc(Cl)cc2)CC1 | 27.5% | – | – | 80.1% | 4.4 | 72.3 nM | 321 nM | – |
| COC1=CC(c2ccc(Cc3ccc(OC)cc3)[nH]2)=N/C1=C\NC1CCCC1.Cl | 1.4% | – | 11.7 min | 86.6% | 30 | 23.8 nM | 717 nM | – |
| COC1=CC(c2ccc[nH]2)=N/C1=C\Nc1cccc(Cl)c1.Cl | 13.6% | – | > 60 min | 65.3% | 6.2 | 91.5 nM | 570 nM | – |
| FC(F)(F)Oc1ccc(OC2=CC(c3ccc[nH]3)=N/C2=C\N[C@H]2CC[C@H](C(F)(F)F)CC2)cc1 | 33.2% | – | – | 108% | 9.6 | 88.7 nM | 852 nM | – |
| COC1=CC(c2ccc[nH]2)=N/C1=C\NC1CCN(Cc2ccccc2)CC1 | 24.6% | – | – | 124% | 7.9 | 79.5 nM | 625 nM | – |
| FC(F)(F)Oc1ccc(OC2=CC(c3ccc[nH]3)=N/C2=C\NC2CCCCC2)cc1 | 52.7% | – | – | 81.3% | 11.7 | 84 nM | 982 nM | – |
